Assay results collected from several papers.
Each line is one published result; the experiments were not run side by side.
PDE5A: cGMP-specific 3',5'-cyclic phosphodiesterase (PDE5A, Homo sapiens, UniProt O76074)
PPO3: PPO3 (Agaricus bisporus, UniProt C7FF04)
PFF0160c: Dihydroorotate dehydrogenase (quinone), mitochondrial (PFF0160c, Plasmodium falciparum, UniProt Q08210)
MEP1A: Meprin A subunit alpha (MEP1A, Homo sapiens, UniProt Q16819)
KDM1A: Lysine-specific histone demethylase 1A (KDM1A, Homo sapiens, UniProt O60341)
ARAF: Serine/threonine-protein kinase A-Raf (ARAF, Homo sapiens, UniProt P10398)
AURKB: Aurora kinase B (AURKB, Homo sapiens, UniProt Q96GD4)

Compound | target | assay | setting | IC50 [µM]
CC/C=C\C/C=C\C/C=C\C/C=C\C/C=C\CCCC(=O)O | Deoxyribonuclease-1 (DNASE1, Bos taurus, UniProt P00639) | enzyme activity, inhibitor | – | > 100
COc1ccc([C@@H]2c3[nH]c4ccccc4c3C[C@H]3C(=O)N(C(C)(C)C)C(=O)N23)cc1OC | PDE5A | enzyme activity, inhibitor, FP | – | 6.21
O=C(Nc1ccn(Cc2ccc(O)cc2C(F)(F)F)n1)c1c(F)cccc1F | Sodium channel protein type 9 subunit alpha (SCN9A, Homo sapiens, UniProt Q15858) | ion current, inhibitor | – | > 10
Nc1nc(N)c(N=Nc2ccc([N+](=O)[O-])cc2)c(Cl)n1 | PPO3 | enzyme activity, inhibitor, absorbance | – | 37.2
CCCCc1ccc(-c2ccc(-c3cc(C(=O)O)c4cc(Cl)cc(Cl)c4n3)o2)cc1 | Eukaryotic initiation factor 4A-I (EIF4A1, Homo sapiens, UniProt P60842) | ATPase activity, inhibitor, absorbance | – | 52.1
COc1ccc(C2=NN(C3CCCCCC3)C(=O)[C@@H]3CC=CC[C@H]23)cc1-c1ccc(C(=O)NCC(N)=O)cc1 (relative stereo) | 3',5'-cyclic-AMP phosphodiesterase 4A (PDE4A, Homo sapiens, UniProt P27815) | enzyme activity, inhibitor | – | 0.316
Cc1ccc(C(C)C)cc1NC(=O)COC(=O)/C=C/c1ccccc1O | PPO3 | enzyme activity, inhibitor | – | 1.81
Cc1cc(Nc2cccc(Cl)c2)n2[nH]c(=O)nc2n1 | PFF0160c | enzyme activity, inhibitor | – | > 10
CC(C)C[C@H]1CC(=O)N[C@@H](C)C(=O)N[C@@H](CCCCCC(=O)O)C(=O)N[C@@H](Cc2c[nH]c3ccccc23)C(=O)N1 | Histone deacetylase 2 (HDAC2, Homo sapiens, UniProt Q92769) | enzyme activity, inhibitor | – | 0.2
O=C(CCN(Cc1cccnc1)Cc1ccc2c(c1)OCO2)NO | MEP1A | enzyme activity, inhibitor | – | 0.464
CC(=O)Nc1ccc(N=Nc2c(N)nc(N)nc2N)cc1 | PPO3 | enzyme activity, inhibitor, absorbance | – | 29.8
Cc1cc(Nc2ccc(C(F)(F)F)cc2)c2ccccc2n1 | PFF0160c | enzyme activity, inhibitor | – | 0.98
Cc1cc(Nc2cccc(Cl)c2)n2nc(CC(C)C)nc2n1 | PFF0160c | enzyme activity, inhibitor | – | > 10
Cc1ccc(C(C)C)cc1NC(=O)COC(=O)c1ccc(O)cc1 | PPO3 | enzyme activity, inhibitor | – | 18
CNCCOc1nc2nc(C)cc(Nc3cccc(Cl)c3)n2n1 | PFF0160c | enzyme activity, inhibitor | – | > 10
C#CCSc1nc(Sc2nnnn2-c2ccccc2)c2nnn(Cc3cccc(Cl)c3)c2n1 | KDM1A | enzyme activity, inhibitor, fluorescence | – | 0.074
CCN1C(=O)[C@@H]2Cc3c([nH]c4ccccc34)[C@@H](c3ccc(OC)c(OC)c3)N2C1=O | PDE5A | enzyme activity, inhibitor, FP | – | 13.7
Cc1cc(Nc2ccc(Cl)cc2)n2nc(OCCN)nc2n1 | PFF0160c | enzyme activity, inhibitor | – | > 10
COc1ccc([C@@H]2c3[nH]c4ccccc4c3C[C@H]3C(=O)N(c4ccc(Cl)cc4)C(=O)N23)cc1OC | PDE5A | enzyme activity, inhibitor, FP | – | 5.36
CC(=O)N[C@@H](CC(=O)O)C(=O)N[C@@H](CCC(=O)O)C(=O)N[C@H](C(=O)N[C@H](C=O)CC(=O)O)C(C)C | Caspase-6 (CASP6, Homo sapiens, UniProt P55212) | enzyme activity, inhibitor | – | 0.0232
COCCOc1nc2nc(C)cc(Nc3ccc(Cl)cc3)n2n1 | PFF0160c | enzyme activity, inhibitor | – | > 10

Compound | target | assay | setting | IC50 [µM]
CN(C)CCOc1ccc(-c2nc(-c3ccncc3)c(-c3ccc4c(c3)CC/C4=N\O)[nH]2)cc1 | ARAF | enzyme activity, inhibitor | lysate | > 10
CC(C)(C)n1nc(-c2cnc3cc(OC4CC4)ccc3c2)c(C(N)=O)c1N | AURKB | cell-free assay, inhibitor | – | > 10
CC(C)(C)N1C(=O)[C@H]2Cc3c([nH]c4ccccc34)[C@@H](c3cccnc3)N2C1=O | PDE5A | enzyme activity, inhibitor, FP | – | 0.41
Cc1[nH]ncc1C(=O)N1CCC(C)(NC(=O)c2c[nH]c(=O)c3ccccc23)C1 (stereo not drawn) | Poly [ADP-ribose] polymerase 1 (PARP1, Homo sapiens, UniProt P09874) | enzyme activity, inhibitor | – | 0.794
CCCSc1nc(Sc2nnnn2C)c2nnn(C3CCCC3)c2n1 | KDM1A | enzyme activity, inhibitor, fluorescence | – | 0.413
Cc1ccc(N=Nc2c(N)nc(N)nc2Cl)cc1 | PPO3 | enzyme activity, inhibitor, absorbance | – | 42
COc1ccc(Nc2nc(N)c(C(=O)c3ccc(OC)c(OC)c3)s2)cc1 | Sphingosine kinase 1 (SPHK1, Homo sapiens, UniProt Q9NYA1) | enzyme activity, inhibitor | – | ~3
CCCSc1nc(Sc2nnnn2C)c2nnn(CCc3cccs3)c2n1 | KDM1A | enzyme activity, inhibitor, fluorescence | – | 0.339
COCCc1nc2nc(C)cc(Nc3cccc(Cl)c3)n2n1 | PFF0160c | enzyme activity, inhibitor | – | > 10
CCN1C(=O)[C@H]2Cc3c([nH]c4ccccc34)[C@@H](c3cccnc3)N2C1=O | PDE5A | enzyme activity, inhibitor, FP | – | 0.14
Cc1ccc(C(C)C)cc1NC(=O)COC(=O)c1cc(O)cc(O)c1 | PPO3 | enzyme activity, inhibitor | – | 20.2
Cc1cc(Nc2ccc(S(F)(F)(F)(F)F)cc2)n2nc(OCCN(C)C)nc2n1 | PFF0160c | enzyme activity, inhibitor | – | > 10
O=C1Nc2ccc(I)cc2/C1=C/c1cc(Br)c(O)c(Br)c1 | ARAF | enzyme activity, inhibitor, radiometric | – | 0.0154
O=C(Nc1c[nH]nc1-c1nc2cc(CN3CCOCC3)ccc2[nH]1)NC1CC1 | AURKB | enzyme activity, inhibitor, mobility shift | – | 0.0023
C[C@@H]1Cc2ccccc2N1C(=O)NCCCCN(C)[C@@H]1Cc2cccc3[nH]c(=O)n(c23)C1 | 5-hydroxytryptamine receptor 2A (HTR2A, Homo sapiens, UniProt P28223) | ligand displacement, radioligand | – | 3.7
Cc1cc(Nc2ccc(S(F)(F)(F)(F)F)cc2)n2nc(CC(C)C)nc2n1 | PFF0160c | enzyme activity, inhibitor | – | > 10
CN1CCN(c2ccc(Nc3ncc4cc(C#N)c(=O)n(C5CCCC5)c4n3)cc2)CC1 | Tyrosine-protein kinase TXK (TXK, Homo sapiens, UniProt P42681) | enzyme activity, inhibitor | – | 0.638
O=C(CCN(Cc1ccc(Cl)cc1F)Cc1ccc(Cl)c(O)c1F)NO | MEP1A | enzyme activity, inhibitor | – | 0.215
COc1cc(C[C@H]2C(=O)OC[C@@H]2Cc2ccc(OC)c(OC)c2)ccc1O | PDE5A | enzyme activity, inhibitor | – | > 20
Nc1cc(Nc2ccc(C(F)(F)F)cc2)n2ncnc2n1 | PFF0160c | enzyme activity, inhibitor | – | 31
CCCC[C@H](NC(=O)[C@H](C)c1c(C)[nH]c2ccc(O)cc12)c1ncc(-c2cc3ccccc3nc2OC)[nH]1 | Cannabinoid receptor 1 (CNR1, Homo sapiens, UniProt P21554) | cell-free assay | – | 9.75
